The source made the active and inactive calls. The calls are words filed in the database; no cut-off is given here.
Assays:
[1] = biological target: T1, L-lactate dehydrogenase A chain (Homo sapiens, UniProt P00338); test: Inhibition of LDH-A (unknown origin) by enzyme assay
[2] = biological target: T1, L-lactate dehydrogenase A chain; test: Binding affinity to human LDH-A by surface plasmon resonance analysis
Procedure, shortened: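 Human LDH-A amine-coupled to a CM5 chip (~13000 RU), carbonic anhydrase II as reference surface. Running buffer 10 mM HEPES, 150 mM NaCl, 3% DMSO. Compounds injected as 2-fold dilution series, top 1 mM, at 20 °C. Equilibrium and kinetic responses fitted to a 1:1 binding model to give Kd.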

[3] = biological target: T1, L-lactate dehydrogenase A chain; test: Inhibition of LDH-A (unknown origin) in presence of 0.1% Triton
[4] = biological target: T1, L-lactate dehydrogenase A chain; test: Inhibition of LDH-A (unknown origin) in absence of 0.1% Triton
[5] = biological target: T1, L-lactate dehydrogenase A chain; test: Inhibition of LDH-A in human Ramos cells assessed as cellular lactate level at 200 uM after 4 hrs; assay type: cell-based
Procedure, shortened: (§1)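 Supernatant sampled after 1 and 4 h. Extracellular lactate measured by a two-step lactate assay, both times within the linear range. Lactate expressed relative to vehicle, from a representative experiment.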

[6] = biological target: T1, L-lactate dehydrogenase A chain; test: Inhibition of LDH-A in human Ramos cells assessed as cellular lactate level at 200 uM after 1 hr; assay type: cell-based
Procedure, shortened: as §1

[7] = biological target: T1, L-lactate dehydrogenase A chain; test: Inhibition of LDH-A (unknown origin) up to 1 mM in presence of 0.1% Triton

Row | SMILES | IC50 [1] | Kd [2] | also measured
1 | Nc1cc(F)cc(-c2ccc(C(=O)O)cn2)c1 | 1300 µM |  | 
2 | O=C(CCCCN1C(=O)/C(=C/c2ccc(O)c(O)c2)SC1=S)NCc1ccc(Cl)c(Cl)c1 |  |  | inhibition [7]: inactive
3 | COc1cc(OCC(O)CO)c(Cl)cc1NC(=O)CSc1ccc(C(=O)O)cn1 (stereo unspecified) | 342 µM | 360 µM | 
4 | COC(=O)c1ccc(SCC(=O)Nc2cc(Cl)c(OC[C@@H](O)[C@@H](O)[C@H](O)[C@H](O)CNc3cc(F)cc(-c4ccc(C(=O)OC)cn4)c3)cc2OC)nc1 | > 10000 µM |  | inhibition [5]: inactive; inhibition [6]: inactive
5 | O=C(O)c1ccc(-c2ccccc2)nc1 | > 2000 µM | 2300 µM | 
6 | O=C(O)CN1C(=O)/C(=C/c2ccc(O)c(O)c2)SC1=S |  |  | inhibition [7]: inactive
7 | O=C(O)COc1cc(F)cc(-c2ccc(C(=O)O)cn2)c1 | 2200 µM | 1300 µM | 
8 | COc1ccc(Cl)cc1NC(=O)CSc1ccc(C(=O)O)cn1 | 770 µM | 137 µM | 
9 | COc1cc(OCCCOCCCOc2cc(F)cc(-c3ccc(C(=O)O)cn3)c2)c(Cl)cc1NC(=O)CSc1ccc(C(=O)O)cn1 | 59 µM | 0.85 µM | 

Now from value to compound, other results behind:

Row | IC50 [1] | Kd [2] | SMILES | also measured
10 | 15.2 µM | 12 µM | COc1cc(OC[C@H](O)[C@H](O)[C@@H](O)[C@@H](O)COc2cc(F)cc(-c3ccc(C(=O)O)cn3)c2)c(Cl)cc1NC(=O)CSc1ccc(C(=O)O)cn1 | 
11 | 0.44 µM | 0.068 µM | COc1cc(OC[C@@H](O)[C@@H](O)[C@H](O)[C@H](O)COc2cc(F)cc(-c3ccc(C(=O)O)cn3)c2)c(Cl)cc1NC(=O)CSc1ccc(C(=O)O)cn1 | IC50 [3]: 0.325 µM; IC50 [4]: 0.22 µM
12 | 13 µM | 2.95 µM | COc1cc(OC[C@@H](O)[C@@H](O)[C@H](O)[C@H](O)CNc2cc(F)cc(-c3ccccn3)c2)c(Cl)cc1NC(=O)CSc1ccc(C(=O)O)cn1 | lactate level (% of vehicle) [5]: 35%; lactate level (% of vehicle) [6]: 17%
13 | 2.4 µM | 0.222 µM | COc1cc(OC[C@@H](O)[C@@H](O)[C@H](O)[C@H](O)CNc2cc(F)cc(-c3ccc(C(=O)O)cn3)c2)c(Cl)cc1NC(=O)CSc1ccccn1 | lactate level (% of vehicle) [5]: 61%; lactate level (% of vehicle) [6]: 21%
14 | 0.12 µM | 0.019 µM | COc1cc(OC[C@@H](O)[C@@H](O)[C@H](O)[C@H](O)CNc2cc(F)cc(-c3ccc(C(=O)O)cn3)c2)c(Cl)cc1NC(=O)CSc1ccc(C(=O)O)cn1 | lactate level (% of vehicle) [5]: 68%; lactate level (% of vehicle) [6]: 56%
15 | 2.4 µM | 0.175 µM | COc1cc(OCCCNC(=O)COc2cc(F)cc(-c3ccc(C(=O)O)cn3)c2)c(Cl)cc1NC(=O)CSc1ccc(C(=O)O)cn1 | 
